# Measurements reported in ChEMBL document CHEMBL3808344, “Design and synthesis of novel benzoxazole analogs as Aurora B kinase inhibitors” (Bioorg Med Chem Lett, 2016).
# Activity calls are given as the source filed them. The calls are words filed in the database; no cut-off is given here.
# Legend:
# Aurora kinase B [1] = molecular target: T1, Aurora kinase B (Homo sapiens, UniProt Q96GD4); experiment: Inhibition of Aurora B (unknown origin) using myelin protein as substrate assessed as ADP generation at 10 uM after 60 mins by ADP-glo assay relative to staurosporine
# T1 sequence (Q96GD4 whole entry): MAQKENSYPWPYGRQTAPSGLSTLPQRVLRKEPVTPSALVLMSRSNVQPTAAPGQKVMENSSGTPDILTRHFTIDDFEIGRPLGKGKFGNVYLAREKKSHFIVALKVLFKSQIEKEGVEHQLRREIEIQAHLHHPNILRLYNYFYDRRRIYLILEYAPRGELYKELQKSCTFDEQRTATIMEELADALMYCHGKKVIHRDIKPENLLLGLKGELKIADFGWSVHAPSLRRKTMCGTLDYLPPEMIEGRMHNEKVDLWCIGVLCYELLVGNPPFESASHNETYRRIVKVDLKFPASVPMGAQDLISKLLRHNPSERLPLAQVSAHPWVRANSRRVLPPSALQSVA
# Summary of the method: (§1)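 Aurora A and Aurora B activity read by ADP-Glo, measuring ADP formed from ATP during the kinase reaction. Compounds tested at 10 μM. Inhibition expressed as percentage relative to the staurosporine positive control.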
# [2] = molecular target: T2, Aurora kinase A (Homo sapiens) (UniProt O14965); experiment: Inhibition of Aurora A (unknown origin) using myelin protein as substrate assessed as ADP generation at 10 uM after 60 mins by ADP-glo assay relative to staurosporine; summary of the method: as §1
# T2 sequence (whole entry): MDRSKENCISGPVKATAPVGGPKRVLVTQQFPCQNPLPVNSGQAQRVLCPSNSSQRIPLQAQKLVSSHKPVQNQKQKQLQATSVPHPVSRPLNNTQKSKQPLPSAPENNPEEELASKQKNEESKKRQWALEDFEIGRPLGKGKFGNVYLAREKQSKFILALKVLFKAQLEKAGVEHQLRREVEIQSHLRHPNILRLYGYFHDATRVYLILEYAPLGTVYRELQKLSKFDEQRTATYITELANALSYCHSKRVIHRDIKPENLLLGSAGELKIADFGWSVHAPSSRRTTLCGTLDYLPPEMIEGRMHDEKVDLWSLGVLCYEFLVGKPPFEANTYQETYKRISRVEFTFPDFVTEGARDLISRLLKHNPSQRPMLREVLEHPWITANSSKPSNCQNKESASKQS
# Aurora kinase B [3] = molecular target: T1, Aurora kinase B; experiment: Inhibition of Aurora B (unknown origin) using myelin protein as substrate assessed as ADP generation after 60 mins by ADP-glo assay
# ACHN = experiment: Cytotoxicity against human ACHN cells assessed as reduction in cell growth after 48 hrs by SRB assay; format: functional
# [4] = Cytotoxicity against human HCT15 cells assessed as reduction in cell growth after 48 hrs by SRB assay; format: functional; conditions: HCT-15, 48 h
# NCI-H23 = experiment: Cytotoxicity against human NCI-H23 cells assessed as reduction in cell growth after 48 hrs by SRB assay; format: functional; conditions: NCI-H23, 48 h
# MDA-MB-231 = experiment: Cytotoxicity against human MDA-MB-231 cells assessed as reduction in cell growth after 48 hrs by SRB assay; format: functional; conditions: MDA-MB-231, 48 h
# [5] = Cytotoxicity against human NUGC3 cells assessed as reduction in cell growth after 48 hrs by SRB assay; format: functional; conditions: NUGC-3, 48 h
# [6] = Cytotoxicity against human PC3 cells assessed as reduction in cell growth after 48 hrs by SRB assay; format: functional; conditions: PC-3, 48 h
# PC-3 = experiment: Antitumor activity against human PC3 cells xenografted in nu/nu BALB/c mouse assessed as tumor growth inhibition at 50 mg/kg, po administered qd for 16 days relative to control; format: functional, organism-based
# Summary of the method: (§2)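 PC-3 prostate tumours grown as xenografts in nude mice. Dosed orally at 50 mg/kg once daily for 16 days; vehicle was 10% dimethylacetamide plus 10% Tween 80 in water. Tumour volume measured every two or three days, tumours weighed after harvest on day 16, and body weight followed throughout. Treated groups compared with vehicle by Student's t-test.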
# Mus musculus = experiment: Toxicity in nu/nu BALB/c mouse xenografted with human PC3 cells assessed as loss in body weight at 50 mg/kg, po administered qd for 16 days measured during compound dosing; format: organism-based, PC-3; conditions: in vivo, 384 h; summary of the method: as §2
SMILES,inhibition (Aurora kinase B [1]),inhibition [2],other results
O=C(Nc1ccccc1CNc1nc2ccc(OCCN3CCOCC3)cc2o1)c1ccccc1,inactive,–,–
O=C(Nc1ccc(Br)cc1)Nc1ccc(CNc2nc3ccc(OCCN4CCOCC4)cc3o2)cc1,69%,inactive,–
O=C(Nc1ccc(F)cc1)Nc1ccc(CNc2nc3ccc(OCCN4CCOCC4)cc3o2)cc1,34%,inactive,–
O=C(Nc1ccc(COc2ccc3oc(NCCN4CCOCC4)nc3c2)cc1)Nc1ccc(Cl)c(Cl)c1,74%,5%,–
O=C(Nc1ccc(Br)cc1)Nc1ccc(COc2ccc3oc(NCCN4CCOCC4)nc3c2)cc1,74%,3%,–
Cc1ccc(NC(=O)Nc2ccc(CNc3nc4ccc(OCCN5CCOCC5)cc4o3)cc2)cc1,65%,inactive,–
O=C(Nc1ccc(CNc2nc3ccc(OCCN4CCOCC4)cc3o2)cc1)Nc1cccc(Cl)c1,58%,13%,–
O=C(Nc1cccc(CNc2nc3ccc(OCCN4CCOCC4)cc3o2)c1)c1ccccc1,1%,–,–
O=C(Nc1ccc(CNc2nc3ccc(OCCN4CCOCC4)cc3o2)cc1)c1ccccc1,21%,–,–
O=C(Nc1ccc(Cl)cc1)Nc1ccc(CNc2nc3ccc(OCCN4CCOCC4)cc3o2)cc1,66%,5%,IC50 (Aurora kinase B [3]): 10.2 µM; GI50 (ACHN): 2.2 µM; GI50 [4]: 4.8 µM; GI50 (NCI-H23): 4 µM; GI50 (MDA-MB-231): 7.6 µM; GI50 [5]: 5.5 µM; GI50 [6]: 6.2 µM
O=C(Nc1cccc(Cl)c1)Nc1cccc(CNc2nc3ccc(OCCN4CCOCC4)cc3o2)c1,inactive,–,–
COc1ccc(NC(=O)Nc2ccc(CNc3nc4ccc(OCCN5CCOCC5)cc4o3)cc2)cc1,76%,10%,–
O=C(Nc1ccccc1)Nc1cccc(COc2ccc3nc(NCCN4CCOCC4)oc3c2)c1,80%,1%,–
O=C(Nc1ccc(CNc2nc3ccc(OCCN4CCOCC4)cc3o2)cc1)Nc1cccc(F)c1,63%,7%,–
O=C(Nc1ccc(COc2ccc3nc(NCCN4CCOCC4)oc3c2)cc1)Nc1ccc(Cl)c(Cl)c1,70%,2%,IC50 (Aurora kinase B [3]): 49.4 µM
O=C(Nc1ccc(Cl)cc1)Nc1ccc(COc2ccc3nc(NCCN4CCOCC4)oc3c2)cc1,94%,inactive,IC50 (Aurora kinase B [3]): 50.4 µM
O=C(Nc1ccc(Cl)cc1)Nc1ccc(COc2ccc3oc(NCCN4CCOCC4)nc3c2)cc1,37%,4%,–
O=C(Nc1ccccc1)Nc1ccc(CNc2nc3ccc(OCCN4CCOCC4)cc3o2)cc1,40%,15%,–
O=C(Nc1ccc(CNc2nc3ccc(OCCN4CCOCC4)cc3o2)cc1)Nc1ccc(Cl)c(Cl)c1,88%,24%,IC50 (Aurora kinase B [3]): 0.6 µM; GI50 (ACHN): 2.6 µM; TGI (PC-3): Active; Activity (Mus musculus): Non-toxic; GI50 [4]: 3 µM; GI50 (NCI-H23): 3.4 µM; GI50 (MDA-MB-231): 5 µM; GI50 [5]: 8.4 µM; GI50 [6]: 4.8 µM
O=C(Nc1ccc(Br)cc1)Nc1ccc(COc2ccc3nc(NCCN4CCOCC4)oc3c2)cc1,55%,inactive,–
O=C(Nc1ccc(CNc2nc3ccc(OCCN4CCOCC4)cc3o2)cc1)Nc1ccc(Cl)cc1Cl,86%,8%,IC50 (Aurora kinase B [3]): 0.7 µM
O=C(Nc1ccc(Cl)cc1)Nc1cccc(CNc2nc3ccc(OCCN4CCOCC4)cc3o2)c1,45%,8%,–
O=C(Nc1ccccc1)Nc1cccc(CNc2nc3ccc(OCCN4CCOCC4)cc3o2)c1,30%,–,–
O=C(Nc1ccc(Cl)cc1)Nc1ccc(CNc2nc3cc(OCCN4CCOCC4)ccc3o2)cc1,42%,8%,–
O=C(Nc1ccc(Br)cc1)Nc1ccc(CNc2nc3cc(OCCN4CCOCC4)ccc3o2)cc1,35%,-6%,–
